Test results reported in ChEMBL document CHEMBL2434876, “Design, synthesis and biological evaluation of 2-substituted quinolines as potential antileishmanial agents” (Eur J Med Chem, 2013).
Calls of active or inactive are those of the source. The calls are words filed in the database; no cut-off is given here.

Experiments:
Leishmania donovani [1] = test: Antileishmanial activity against Leishmania donovani MHOM/IN/80/Dd8 amastigotes infected in mouse J774A1 cells assessed as parasite growth inhibition after 72 hrs by luciferase reporter gene assay; type: functional, organism-based; details: MHOM/IN/80/Dd8, J774.A1, 72 h
Outline: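 J774A.1 macrophages (4 x 10^3/well) in RPMI-1640 with 10% FCS for 24 h, then infected with stationary-phase luciferase-expressing promastigotes (4 x 10^4/well). Non-internalized parasites washed off after 24 h. Compounds given as 7-point serial dilution from 100 µM for 72 h at 37°C. Steady-Glo luminescence read; IC50 from four-parameter Hill fit, mean of two independent experiments.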

[2] = Cytotoxicity against African green monkey Vero cells after 72 hrs by MTT assay; type: cell-based; details: chlorocebus sabaeus
Outline: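 Exponentially growing Vero cells (1 x 10^5/well) exposed 72 h at 37°C, 5% CO2, to 7-point threefold dilutions from 400 µM (DMSO stocks diluted in medium), with DMSO vehicle controls. MTT added for 2 h, formazan dissolved in DMSO, absorbance read at 544 nm. CC50 is the concentration halving viability versus medium-only cells; mean of two independent experiments.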

[3] = Selectivity index, ratio of CC50 for African green monkey Vero cells to IC50 for Leishmania donovani MHOM/IN/80/Dd8 amastigotes; type: functional
Outline: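 Selectivity index is Vero CC50 divided by IC50 against intracellular L. donovani amastigotes in J774A.1 cells, each measured over 72 h.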

Leishmania donovani [4] = test: Antileishmanial activity against Leishmania donovani MHOM/IN/80/Dd8 amastigotes infected in golden hamster assessed as parasite growth inhibition at 30 mg/kg, po qd for 5 days measured on day 7 by Giemsa staining assay; type: functional; details: read-out: GI
Outline: (§1)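 Inbred golden hamsters, 40-45 g, infected intracardially with 1 x 10^7 L. donovani amastigotes. Animals with +1 spleen biopsy grade (5-15 amastigotes/100 nuclei) were randomized, 5-6 per group. Dosing in distilled water/PBS began 48 h after biopsy and ran 5 consecutive days. Post-treatment spleen biopsy on day 7, Giemsa count; percent inhibition corrected for initial count and untreated-control increase.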

[5] = Drug metabolism in hamster liver microsomes at 1 uM after 30 mins by LC-MS/MS analysis; type: ADME, Microsome; details: cricetinae, read-out: Drug metabolism
Outline: (§2)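 Liver microsomes (1 mg/mL protein) in sodium phosphate buffer pH 7.4 with 5 mM NADPH, preincubated 10 min at 37°C. Test compound taken from a 200 µM acetonitrile:DMSO (96:4) stock. Samples analysed by LC/MS/MS as analyte/internal standard peak-area ratio. Percent metabolized at 30 min relative to 0 min; NADPH-free controls run in parallel.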

[6] = Drug metabolism in mouse liver microsomes at 1 uM after 30 mins by LC-MS/MS analysis; type: ADME, Microsome; details: read-out: Drug metabolism; outline: as §2
[7] = Drug metabolism in human liver microsomes at 1 uM after 30 mins by LC-MS/MS analysis; type: ADME, Microsome; details: read-out: Drug metabolism; outline: as §2
[8] = Solubility of the compound; type: physicochemical
Leishmania donovani [9] = test: Antileishmanial activity against Leishmania donovani MHOM/IN/80/Dd8 amastigotes infected in golden hamster assessed as parasite growth inhibition at 50 mg/kg, ip qd for 5 days measured on day 7 by Giemsa staining assay; type: functional; outline: as §1
Leishmania donovani [10] = test: Antileishmanial activity against Leishmania donovani MHOM/IN/80/Dd8 amastigotes infected in golden hamster assessed as parasite growth inhibition at 50 mg/kg, po bid for 5 days measured on day 7 by Giemsa staining assay; type: functional; outline: as §1
Leishmania donovani [11] = test: Antileishmanial activity against Leishmania donovani MHOM/IN/80/Dd8 amastigotes infected in golden hamster assessed as parasite growth inhibition at 50 mg/kg, ip bid for 5 days measured on day 7 by Giemsa staining assay; type: functional; details: MHOM/IN/80/Dd8, ip, route intraperitoneal, read-out: GI; outline: as §1
[12] = Metabolic stability in whole blood (unknown origin); type: ADME, tissue-based
[13] = Tmax in Swiss Albino mouse at 50 mg/kg, po by LC-MS/MS analysis; type: ADME, organism-based; parameters: dose 50 mg/kg, route oral; details: in vivo
Outline: (§3)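 Male Swiss Albino mice, 8-12 weeks, 30-40 g, fasted 4 h pre-dose and fed 4 h post-dose. Parallel groups: 10 mg/kg IV tail-vein bolus or 50 mg/kg oral gavage. Sparse sampling, 3 mice per time point, from 0.083 (IV only) to 24 h. K2EDTA plasma analysed by LC-MS/MS (calibration 1–1000 ng/mL). Non-compartmental parameters; bioavailability from dose-normalized AUC ratio versus IV.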

[14] = Metabolic stability in plasma (unknown origin); type: ADME, cell-free
[15] = AUClast in Swiss Albino mouse at 10 mg/kg, iv by LC-MS/MS analysis; type: ADME, organism-based; parameters: time 0 - last, dose 10 mg/kg, route intravenous; details: plasma; outline: as §3
[16] = Cmax in Swiss Albino mouse at 10 mg/kg, iv by LC-MS/MS analysis; type: ADME, organism-based; parameters: dose 10 mg/kg, route intravenous; details: in vivo; outline: as §3
[17] = AUC (infinity) in Swiss Albino mouse at 10 mg/kg, iv by LC-MS/MS analysis; type: ADME, organism-based; parameters: time infinity, dose 10 mg/kg, route intravenous; details: plasma; outline: as §3
[18] = AUClast in Swiss Albino mouse at 50 mg/kg, po by LC-MS/MS analysis; type: ADME, organism-based; parameters: time 0 - last, dose 50 mg/kg, route oral; details: plasma; outline: as §3
[19] = Elimination half life in Swiss Albino mouse at 10 mg/kg, iv by LC-MS/MS analysis; type: ADME, organism-based; parameters: dose 10 mg/kg, route intravenous; details: in vivo, read-out: beta t1/2 (converted); outline: as §3
[20] = Oral bioavailability in Swiss Albino mouse at 50 mg/kg by LC-MS/MS analysis; type: ADME, organism-based; details: in vivo; outline: as §3
[21] = Tmax in Swiss Albino mouse at 10 mg/kg, iv by LC-MS/MS analysis; type: ADME, organism-based; parameters: dose 10 mg/kg, route intravenous; details: in vivo; outline: as §3
[22] = Plasma clearance in Swiss Albino mouse at 10 mg/kg, iv by LC-MS/MS analysis; type: ADME, organism-based; parameters: dose 10 mg/kg, route intravenous; outline: as §3
[23] = Volume of distribution at steady state in Swiss Albino mouse at 10 mg/kg, iv by LC-MS/MS analysis; type: ADME, organism-based; parameters: dose 10 mg/kg, route intravenous; details: in vivo, read-out: Vdss; outline: as §3
[24] = Cmax in Swiss Albino mouse at 50 mg/kg, po by LC-MS/MS analysis; type: ADME, organism-based; parameters: dose 50 mg/kg, route oral; details: in vivo; outline: as §3

Structure (SMILES) | IC50 (Leishmania donovani [1]) | CC50 at 72 h [2] | Ratio CC50/IC50 [3] | metabolised at 0.5 h, 1 µM [5] | metabolised at 0.5 h, 1 µM [6] | metabolised at 0.5 h, 1 µM [7] | also measured
O=C(O)/C=C/c1ccc2ccccc2n1 | 50.2 µM | > 400 µM | >7.96 | – | – | – | –
COc1ccc2nc(/C=C/CO)ccc2c1 | 32.4 µM | 45.9 µM | 1.42 | – | – | – | –
CCCCCCCCCCCCCCCCOP(=O)([O-])OCC[N+](C)(C)C [MILTEFOSINE] | – | 52.7 µM | 6.27 | – | – | – | inhibition in vivo at 30 mg/kg (Leishmania donovani [4]): 96.5%
OC/C=C/c1cc(-c2ccc(F)cc2)c2cc(Cl)c(F)cc2n1 | 1.43 µM | 24.6 µM | – | 53% | 51% | 25% | –
NC(=O)/C=C/c1ccc2ccccc2n1 | 20.4 µM | 76.3 µM | 3.74 | – | 97% | 44% | –
CN(C)c1cc(/C=C/CO)nc2cc(F)c(Cl)cc12 | 23 µM | 41.6 µM | 1.8 | – | – | – | –
OC/C=C/c1cc(Oc2ccc(F)cc2)c2cc(Cl)ccc2n1 | 1.96 µM | 35.4 µM | 18.07 | 94% | 33% | 27% | –
COc1ccc(-c2cc(/C=C/CO)nc3ccc(Cl)cc23)cc1 | 0.22 µM | 37.1 µM | 168.72 | – | 34% | 8% | –
FC/C=C/c1ccc2ccccc2n1 | 6.68 µM | 38.6 µM | 5.77 | – | 100% | 100% | solubility [8]: > 1000 µg/mL
CCCc1ccc2ccccc2n1 | > 100 µM | 126 µM | <1.25 | – | 100% | 98% | –
OC/C=C/c1ccc2cc(Cl)c(F)cc2n1 | 14.3 µM | 79.6 µM | 5.54 | – | 60% | 50% | –
OC/C=C/c1cc(N2CCCCC2)c2cc(Cl)c(F)cc2n1 | 2.84 µM | 22.3 µM | 7.86 | 100% | 81% | 39% | –
OC/C=C/c1ccc2cc(F)ccc2n1 | 17.9 µM | 51.2 µM | 2.86 | – | 100% | 76% | –
OC/C=C/c1cc(-c2cccc(F)c2)c2cc(Cl)c(F)cc2n1 | 1.79 µM | 21.6 µM | 12.08 | 59% | 40% | 25% | –
OC/C=C/c1ccc2ccccc2n1 | 10 µM | 31.9 µM | 3.17 | – | 100% | 96% | growth inhibition (GI) (Leishmania donovani [9]): inactive
OC/C=C/c1ccc2c(F)c(Cl)ccc2n1 | 4.1 µM | 19.5 µM | 4.76 | – | – | – | –
CN1CCN(c2cc(/C=C/CO)nc3cc(F)c(Cl)cc23)CC1 | 5.88 µM | 44.6 µM | 7.58 | 89% | 27% | 27% | –
N#C/C=C/c1ccc2ccccc2n1 | 28.6 µM | 155 µM | 5.41 | – | 100% | 100% | –
OC/C=C/c1cc(N2CCOCC2)c2cc(Cl)c(F)cc2n1 [listing 1 of 2 here] | – | – | – | – | – | – | inhibition in vivo at 50 mg/kg (Leishmania donovani [10]; read-out: GI): 84.3%
CC1CN(c2cc(/C=C/CO)nc3cc(F)c(Cl)cc23)CC(C)O1 (stereo not drawn) | 4.75 µM | 41.3 µM | 8.97 | 99% | 50% | 17% | –
OC/C=C/c1cc(N2CCOCC2)c2cc(Cl)ccc2n1 | 4.4 µM | 46.9 µM | 10.65 | 88% | 56% | 43% | –
COc1cc2nc(/C=C/CO)cc(N3CCOCC3)c2cc1Cl | 3.72 µM | 51.8 µM | 13.92 | 86% | 44% | 31% | –
COc1ccc(-c2cc(/C=C/CO)nc3cc(F)c(Cl)cc23)cc1 | 1.2 µM | 26.8 µM | 22.26 | 23% | 30% | 14% | growth inhibition (GI) (Leishmania donovani [10]): inactive
OC/C=C/c1ccc2cc(Cl)ccc2n1 | 0.86 µM | 28.9 µM | 33.59 | – | 100% | 87% | –
OC/C=C/c1cc(N2CCOCC2)c2cc(Cl)c(F)cc2n1 [listing 2 of 2 here] | 0.22 µM | 41.2 µM | 187.5 | 66% | 45% | 35% | inhibition in vivo at 50 mg/kg (Leishmania donovani [11]): 77.2%; Stability [12]: Unstable; Tmax [13]: 15 min; Stability [14]: Stable; AUC(0-t) [15]: 193 ng·h/mL; Cmax [16]: 2230 ng/mL; AUC(0-inf) [17]: 193 ng·h/mL; AUC(0-t) [18]: 6.88 ng·h/mL; half-life [19]: 28.2 min; bioavailability [20]: 0.7%; Tmax [21]: 4.8 min; inhibition in vivo at 50 mg/kg (Leishmania donovani [9]; MHOM/IN/80/Dd8, ip, route intraperitoneal, read-out: GI): 25.4%; clearance [22]: 865 mL/min/kg; Vd [23]: 7.54 L/kg; Cmax [24]: 19.7 ng/mL
OCC#Cc1ccc2ccccc2n1 | 10.7 µM | 26.2 µM | 2.45 | – | 99% | 22% | –
OC/C=C/c1cc(-c2ccc(F)cc2)c2cc(Cl)ccc2n1 | 1.57 µM | 32.5 µM | 20.71 | – | 83% | 25% | –
